Source: paper PMC5484535 (Bioorganic & medicinal chemistry, 2016)
Blank lines part the entries; values can stand above or below the compound they belong to.

Legend:
[1] = tested on: PANC-1; assay: Anti-proliferation in PANC-1 pancreatic cancer cells; format: cell-based; details: Homo sapiens, PANC-1, read-out: Cellular IC50s Pancreas PANC-1
[2] = tested on: SW156; assay: Anti-proliferation in SW156 renal cell carcinoma cells; format: cell-based; details: read-out: Cellular IC50s Kidney SW156
[3] = tested on: URMC6; assay: Anti-proliferation in URMC6 renal cell carcinoma cells; format: cell-based; details: read-out: Cellular IC50s Kidney URMC6
[4] = tested on: KRAS^G12D Ba/F3 cells; assay: Anti-proliferation in KRAS^G12D Ba/F3 cells; format: cell-based; details: 2 vs 8, 25 vs 26
[5] = target: T1, TAK1 (Homo sapiens, UniProt O43318); assay: Competitive pulldown of TAK1 with biotinylated probe 27 in H358 and H23 cells; format: cell-based; details: 6 h, washout, lysate + 1 μM 27; for blocking of labeling of TAK1 by 27: 10 μM compound; for labeling of TAK1 by 27 after pre-treatment of cells: 1 μM compound; for effect on labeling of TAK1 by 27: 1 or 10 μM compound
T1 sequence (O43318 1-606): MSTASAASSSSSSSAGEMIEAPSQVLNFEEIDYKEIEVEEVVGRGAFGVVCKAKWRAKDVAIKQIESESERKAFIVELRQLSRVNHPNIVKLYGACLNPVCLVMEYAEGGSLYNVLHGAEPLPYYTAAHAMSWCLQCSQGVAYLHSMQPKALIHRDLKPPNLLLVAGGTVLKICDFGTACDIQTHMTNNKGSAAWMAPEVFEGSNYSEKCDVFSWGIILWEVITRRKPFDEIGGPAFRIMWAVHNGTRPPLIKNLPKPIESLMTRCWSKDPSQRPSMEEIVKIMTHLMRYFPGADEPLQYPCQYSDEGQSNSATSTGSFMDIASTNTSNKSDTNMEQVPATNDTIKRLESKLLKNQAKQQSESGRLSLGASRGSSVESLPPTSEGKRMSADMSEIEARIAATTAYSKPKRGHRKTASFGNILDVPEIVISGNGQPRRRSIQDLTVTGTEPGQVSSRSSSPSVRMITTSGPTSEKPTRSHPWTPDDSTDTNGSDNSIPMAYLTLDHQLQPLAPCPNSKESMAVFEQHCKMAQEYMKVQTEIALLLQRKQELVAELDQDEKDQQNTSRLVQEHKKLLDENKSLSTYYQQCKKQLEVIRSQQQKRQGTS
In short: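 H358 and H23 NSCLC cells (KRAS G12C) were exposed to test compound at 1 or 10 μM for 6 h. Drug medium was removed, and cells were rinsed twice with cold PBS and lysed in MPER buffer. Lysates were incubated overnight at 4 °C with 1 μM biotinylated probe and pulled down on streptavidin beads. Recovered TAK1 was detected by immunoblotting.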

[6] = tested on: H23 cells; assay: Anti-proliferation in H23 NSCLC cells; format: cell-based; details: 72 h, in words
In short: (§1)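 Cells seeded at 2000 cells/well and left 48 h before drug addition at varying doses. After 72 h incubation, viability was read by CellTiter-Glo luminescence. Growth-inhibition IC50 values were calculated from dose-response curves.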

[7] = tested on: H358 cells; assay: Anti-proliferation in H358 NSCLC cells; format: cell-based; details: 72 h, in words
In short: as §1

[8] = tested on: synovial fibroblasts from an RA patient (RA2159); assay: Cytokine secretion by activated RA synovial fibroblasts; format: cell-based, human; details: TNFα, IL-1α or Poly(I:C) activation
In short: (§2)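 Primary human RA synovial fibroblasts (lot RA2159) were seeded at 1000 cells/well, grown ~24 h, then starved overnight and ~4 h in 0.1% BSA. Pooled supernatants (duplicates) were diluted 1:3 for 48-analyte Luminex measurement and iMLR modeling.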

[9] = tested on: synovial fibroblasts from an RA patient (RA2159); assay: FGF-basic secretion by TNFα-activated RA synovial fibroblasts; format: cell-based, human; details: TNFα-activated SF
In short: as §2

[10] = target: panel of 456 kinases; assay: KinomeScan ATP-site competition binding panel; details: 1 and 10 μM
[11] = tested on: synovial fibroblasts from an RA patient (RA2159); details: TNFα but not IL-1α or Poly(I:C) ref 24; cited from earlier work
[12] = target: T2, ZAP70 (Homo sapiens, UniProt P43403); assay: KiNativ live-cell profiling in SK-CO-1 cells; format: binding; details: read-out: Inhibition (%) ZAP70
T2 sequence (P43403 1-619): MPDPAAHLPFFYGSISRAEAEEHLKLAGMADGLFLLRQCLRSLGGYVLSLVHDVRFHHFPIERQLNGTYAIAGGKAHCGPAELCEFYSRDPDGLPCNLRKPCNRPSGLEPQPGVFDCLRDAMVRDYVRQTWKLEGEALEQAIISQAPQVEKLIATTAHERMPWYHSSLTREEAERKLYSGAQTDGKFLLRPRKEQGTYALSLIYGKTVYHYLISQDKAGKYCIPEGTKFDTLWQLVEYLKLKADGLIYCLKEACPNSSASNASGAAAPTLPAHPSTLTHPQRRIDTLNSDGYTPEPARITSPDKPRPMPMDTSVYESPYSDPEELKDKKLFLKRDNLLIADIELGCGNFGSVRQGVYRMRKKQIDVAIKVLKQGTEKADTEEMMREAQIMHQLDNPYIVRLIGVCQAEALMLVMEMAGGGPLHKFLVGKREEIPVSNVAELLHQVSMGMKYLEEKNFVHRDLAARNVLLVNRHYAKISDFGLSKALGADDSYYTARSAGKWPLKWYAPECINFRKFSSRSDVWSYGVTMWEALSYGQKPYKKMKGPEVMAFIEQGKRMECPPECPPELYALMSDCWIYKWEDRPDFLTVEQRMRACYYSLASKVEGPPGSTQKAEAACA

[13] = target: T3, MAP2K6 (Homo sapiens, UniProt P52564); assay: KiNativ live-cell profiling in SK-CO-1 cells; format: binding; details: read-out: Inhibition (%) MAP2K6
T3 sequence (P52564 1-334): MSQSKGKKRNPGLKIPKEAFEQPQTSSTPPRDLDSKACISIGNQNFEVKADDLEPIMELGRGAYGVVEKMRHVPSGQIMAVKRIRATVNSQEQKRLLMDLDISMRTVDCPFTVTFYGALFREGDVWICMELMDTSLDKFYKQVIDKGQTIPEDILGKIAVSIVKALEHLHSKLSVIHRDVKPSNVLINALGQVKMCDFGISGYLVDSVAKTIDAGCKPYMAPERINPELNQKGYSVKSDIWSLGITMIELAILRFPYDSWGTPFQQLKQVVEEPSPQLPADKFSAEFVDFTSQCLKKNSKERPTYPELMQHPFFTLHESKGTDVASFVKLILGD

[14] = tested on: SW620, SK-CO-1, PANC-1, AsPc-1, SW156, URMC6; assay: Anti-proliferation across six colon, pancreas and kidney cancer lines; format: cell-based; details: read-out: IC50 values against all lines except PANC-1
[15] = target: T1, TAK1; assay: KiNativ live-cell profiling in SK-CO-1 cells; format: binding; details: 1 μM
[16] = target: T4, MAP2K5 (Homo sapiens, UniProt Q13163); assay: KiNativ live-cell profiling in SK-CO-1 cells; format: binding; details: read-out: Inhibition (%) MAP2K5
T4 sequence (Q13163 1-448): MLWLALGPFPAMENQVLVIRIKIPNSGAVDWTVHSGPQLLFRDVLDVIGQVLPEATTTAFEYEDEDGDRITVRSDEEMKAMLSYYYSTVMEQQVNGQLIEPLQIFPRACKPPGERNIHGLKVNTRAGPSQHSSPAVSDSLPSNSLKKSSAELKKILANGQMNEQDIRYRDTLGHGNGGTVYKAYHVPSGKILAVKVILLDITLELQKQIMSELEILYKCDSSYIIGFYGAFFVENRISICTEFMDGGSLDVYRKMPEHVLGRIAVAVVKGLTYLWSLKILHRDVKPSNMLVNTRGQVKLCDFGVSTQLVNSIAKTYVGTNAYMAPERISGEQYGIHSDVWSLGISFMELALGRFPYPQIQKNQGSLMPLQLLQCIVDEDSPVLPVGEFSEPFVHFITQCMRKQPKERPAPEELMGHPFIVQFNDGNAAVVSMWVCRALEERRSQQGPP

[17] = target: T5, ARAF (Homo sapiens, UniProt P10398); assay: KiNativ live-cell profiling in SK-CO-1 cells; format: binding; details: read-out: Inhibition (%) ARAF
T5 sequence (P10398 1-606): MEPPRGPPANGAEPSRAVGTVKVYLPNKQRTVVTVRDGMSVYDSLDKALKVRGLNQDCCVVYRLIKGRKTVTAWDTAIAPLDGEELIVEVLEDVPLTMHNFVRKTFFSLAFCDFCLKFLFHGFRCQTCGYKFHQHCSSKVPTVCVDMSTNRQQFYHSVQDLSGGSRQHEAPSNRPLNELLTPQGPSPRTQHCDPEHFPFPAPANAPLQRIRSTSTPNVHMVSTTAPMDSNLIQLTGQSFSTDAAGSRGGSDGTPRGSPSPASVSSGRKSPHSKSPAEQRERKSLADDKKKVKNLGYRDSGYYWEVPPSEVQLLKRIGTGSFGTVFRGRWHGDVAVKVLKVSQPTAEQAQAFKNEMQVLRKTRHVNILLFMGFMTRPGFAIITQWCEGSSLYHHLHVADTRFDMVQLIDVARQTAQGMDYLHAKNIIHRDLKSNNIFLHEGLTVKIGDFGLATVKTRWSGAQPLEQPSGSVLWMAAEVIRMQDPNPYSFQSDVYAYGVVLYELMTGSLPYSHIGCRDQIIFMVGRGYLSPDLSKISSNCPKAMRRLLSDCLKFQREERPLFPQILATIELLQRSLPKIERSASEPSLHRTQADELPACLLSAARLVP

Structure (SMILES): Cn1cnc2c(F)c(Nc3ccc(Br)cc3Cl)c(C(=O)NOCCO)cc21 [AZD]
- IC50 [1]: > 100 µM
- IC50 [2]: > 100 µM
- IC50 [3]: > 100 µM

Structure (SMILES): CC(C)Nc1cc(-c2c[nH]c(C(=O)N[C@H](CO)c3cccc(Cl)c3)c2)c(Cl)cn1 [BVD]
- IC50 [1]: > 100 µM
- IC50 [3]: > 100 µM

Structure (SMILES): COc1cc(O)c2c(c1)/C=C/C[C@H](O)[C@H](O)C(=O)/C=C\C[C@H](C)OC2=O [Compound 5Z7, 5Z-7-oxozeaenol, reference compound]
- labeling of TAK1 by 27 after pre-treatment of cells [5]: did not label TAK1
- normalization of induced cytokine secretion ([8]; 0.6 μM): fully normalizing induced cytokine secretion
- KinomeScan inhibition score [10]: strong inhibition score against many kinases other than TAK1
- secretion of FGF-basic in SF activated by TNFα [11]: elevated secretion of fibroblast growth factor-basic

Structure (SMILES): C=CC(=O)Nc1ccccc1Oc1nc(Nc2cnn(C(F)F)c2)ncc1Cl [Compound 23]
- blocking of labeling of TAK1 by 27 [5]: only partially blocked labeling of TAK1

Structure (SMILES): C=CC(=O)Nc1ccccc1Oc1nc(Nc2cnn(CCOC)c2)ncc1Cl [Compound 25]
- binding to TAK1 in KiNativ assay [15]: could not detect binding to TAK1
- inhibition at 1 µM [16]: -59.6%
- inhibition at 1 µM [17]: -15.8%
- inhibition at 1 µM [13]: -21.6%
- blocking of labeling of TAK1 by 27 [5]: only partially blocked labeling of TAK1
- normalization of induced cytokine secretion ([8]; 3 μM): normalized cytokine secretion

Structure (SMILES): CCN1CCN(Cc2ccc(NC(=O)c3ccc(C)c(Oc4ccnc5[nH]ccc45)c3)cc2C(F)(F)F)CC1 [NG25, reference compound]
- effect on labeling of TAK1 by 27 [5]: inhibited TAK1 in an irreversible manner
- anti-proliferative effect, H23 [6]: insufficient to block proliferation at concentrations lower than 5 μM
- anti-proliferative effect, H358 [7]: insufficient to block proliferation at concentrations lower than 5 μM
- normalization of induced cytokine secretion ([8]; 3 μM): normalized cytokine secretion

Continued, in another order:

- blocking of labeling of TAK1 by 27 [5]: only partially blocked labeling of TAK1
- potentiation of FGF-basic secretion induced by TNFα [9]: potentiated FGF-basic secretion
Structure (SMILES): C=CC(=O)Nc1ccccc1Oc1nc(Nc2ccc(N3CCN(C)CC3)cc2)ncc1Cl [Compound 2]
- fold more potent than non-covalent counterpart against KRAS^G12D Ba/F3 cells [4]: approximately 6 fold
- anti-proliferative effect, H23 [6]: potent against both lines at very low concentrations
- anti-proliferative effect, H358 [7]: potent against both lines at very low concentrations
- normalization of induced cytokine secretion ([8]; 3 μM): normalized cytokine secretion

- inhibition at 1 µM [12]: -26.6%
- inhibition at 1 µM [13]: -43.1%
- labeling of TAK1 by 27 after pre-treatment of cells [5]: did not label TAK1
- potentiation of FGF-basic secretion induced by TNFα [9]: potentiated FGF-basic secretion
- IC50 [14]: 0.029 to 0.083 µM
Structure (SMILES): C=CC(=O)Nc1ccccc1Nc1nc(Nc2ccc(N3CCN(C)CC3)cc2)ncc1Cl [Compound 5]
- anti-proliferative effect, H23 [6]: potent against both lines at very low concentrations
- anti-proliferative effect, H358 [7]: potent against both lines at very low concentrations
- normalization of induced cytokine secretion ([8]; 0.6 μM): fully normalizing induced cytokine secretion

- effect on labeling of TAK1 by 27 [5]: did not have a measurable effect
Structure (SMILES): CCC(=O)Nc1ccccc1Oc1nc(Nc2ccc(N3CCN(C)CC3)cc2)ncc1Cl [Compound 8]
- normalization of induced cytokine secretion ([8]; 3 μM): virtually inactive

- effect on labeling of TAK1 by 27 [5]: did not have a measurable effect
Structure (SMILES): CCC(=O)Nc1ccccc1Nc1nc(Nc2ccc(N3CCN(C)CC3)cc2)ncc1Cl [Compound 9]

- blocking of labeling of TAK1 by 27 [5]: only partially blocked labeling of TAK1
Structure (SMILES): CN1CCN(c2ccc(Nc3ncc(Cl)c(Nc4ccccc4NC(=O)CCl)n3)cc2)CC1 [Compound 10]
- anti-proliferative effect, H23 [6]: potent against both lines at very low concentrations
- anti-proliferative effect, H358 [7]: potent against both lines at very low concentrations

- blocking of labeling of TAK1 by 27 [5]: only partially blocked labeling of TAK1
Structure (SMILES): C=CC(=O)Oc1ccccc1Nc1nc(Nc2cccc(N3CCOCC3)c2)ncc1Cl [Compound 20]

- IC50 [1]: > 100 µM
- IC50 [2]: > 100 µM
- effect on labeling of TAK1 by 27 [5]: did not have a measurable effect
Structure (SMILES): CCC(=O)Nc1ccccc1Oc1nc(Nc2cnn(CCOC)c2)ncc1Cl [Compound 26]
- normalization of induced cytokine secretion ([8]; 3 μM): virtually inactive
